SMILES strings stand for the structures. Active and inactive are the calls of the source. The rule behind the calls is not given here.

The subject of one experiment is Leishmania pifanoi. Nature of the experiment: Antileishmanial activity against Leishmania pifanoi MHOM/VE/60/Ltrod after 96 hrs by MTT assay. Format: functional. An outline of the steps:
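Axenic amastigotes harvested at late exponential phase, washed twice in HBSS plus 10 mM D-glucose (pH 7.2) and set at 2 × 10^7 cells/mL. Drug exposure 4 h at 32 °C, then washed. Regrowth 96 h at 32 °C in growth medium without phenol red, followed by MTT (1 mg/mL) reduction for 2 h at 32 °C. LC50 taken from sigmoidal curves; triplicates ± SD.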
A general note: Tetrazolium assays rely on reduction of a dye to a coloured formazan, in cell work by metabolically active cells.

The test system of experiment [1] is Leishmania donovani. The experiment is described as follows: Antileishmanial activity against Leishmania donovani MHOM/SC/00/1S-2D promastigotes after 48 hrs by MTT assay. Format: functional. An outline of the steps:
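Late-exponential promastigotes washed twice in HBSS plus 10 mM D-glucose (pH 7.2) and resuspended at 2 × 10^7 cells/mL. Drug exposure 4 h at 25 °C, then cells washed to remove unbound drug. Regrowth 48 h at 25 °C in growth medium without phenol red, followed by MTT (1 mg/mL) reduction for 2 h at 25 °C. LC50 taken from sigmoidal inhibition curves; mean of triplicates ± SD.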

Experiment [2] has as its system Leishmania donovani. The experiment is described as follows: Antileishmanial activity against Leishmania donovani MHOM/SC/00/1S-2D promastigotes assessed as rhodamine 123 accumulation at LC50 by mitochondrial membrane potential assay. Format: functional. An outline of the steps: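 Promastigotes held overnight in growth medium with each compound at its LC50, then loaded with 0.3 μg/mL rhodamine 123. Dye uptake measured by flow cytometry (ex 488/em 525 nm) and expressed as percent of untreated cells. 1 mM KCN used as the fully depolarized control.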

The test system of experiment [3] is Leishmania donovani. Nature of the experiment: Antileishmanial activity against digitonized Leishmania donovani MHOM/SC/00/1S-2D promastigotes assessed as restoration of oxygen consumption at 16 uM in presence of TMPD-ascorbate. The format is functional. An outline of the steps: (§1)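 Clark electrode at 25 °C. Promastigotes at 10^8 cells/mL in respiration buffer with 5 mM succinate and 1 mg/mL fatty-acid-free BSA. Cells permeabilized with 60 μM digitonin, then 100 μM ADP added for state 3. After a steady rate, compound added, then 10 μM FCCP, 0.1 mM TMPD + 1.7 mM ascorbate, 6.7 mM α-glycerophosphate, 2 mM malonate or 1 μM antimycin A. Rates taken from trace slopes.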

Experiment [4] relates to Leishmania donovani. The experiment is described as follows: Antileishmanial activity against Leishmania donovani MHOM/SC/00/1S-2D promastigotes assessed as plasma membrane integrity at 25 uM. Format: functional, organism-based. The method in brief:
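SYTOX green uptake. Promastigotes (2 × 10^7/mL) in HBSS-Glc were preincubated with 1 μM dye before compound was added. Fluorescence read at ex 485/em 520 nm. Full permeation was defined by 0.1% Triton X-100.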

The subject of experiment [5] is Leishmania donovani. The experiment is described as follows: Decrease in intracellular ATP level in Leishmania donovani MHOM/SC/00/1S-2D promastigotes assessed as luminescence at 0.6 to 8 uM. Format: functional, organism-based. An outline of the steps:
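3-Luc promastigotes expressing cytoplasmic firefly luciferase, 2 × 10^7/mL in HBSS-Glc, loaded with 25 μM DMNPE-luciferin (final). Compound added at the luminescence plateau, counted as time zero and 100%. Luminescence recorded 80 min, averaged every 4 s, and normalized to untreated parasites.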

For experiment [6], the system named is Leishmania donovani. The experiment is described as follows: Antileishmanial activity against Leishmania donovani MHOM/SC/00/1S-2D promastigotes assessed as inhibition of proliferation at 5 um after 4 hrs. Format: functional. The method in brief: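 Promastigotes washed into HBSS-Glc pH 7.2 at 2 × 10^7 cells/mL and exposed to drug for 4 h at 25 °C. Cells then washed and left to grow 48 h at 25 °C in growth medium without phenol red. Growth read by MTT reduction (1 mg/mL, 2 h). Triplicate samples.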

Experiment [7] deals with Leishmania donovani. The experiment is described as follows: Induction of morphological changes in Leishmania donovani MHOM/SC/00/1S-2D promastigotes assessed as mitochondrial kinetoplast at 5 uM after 4 hrs. Format: functional, organism-based. The method in brief: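 Promastigotes treated 4 h under the standard conditions, washed in PBS and fixed in 5% glutaraldehyde. Post-fixed in 2.5% OsO4 for 1 h, dehydrated through graded ethanol and propylene oxide, embedded in Epon 812 and imaged by transmission electron microscopy.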

Experiment [8] concerns Leishmania donovani. Nature of the experiment: Antileishmanial activity against digitonized Leishmania donovani MHOM/SC/00/1S-2D promastigotes assessed as inhibition of oxygen consumption at 16 uM. The format is functional, organism-based. The method in brief:
as §1

The subject of experiment [9] is Leishmania donovani. The experiment is described as follows: Antileishmanial activity against digitonized Leishmania donovani MHOM/SC/00/1S-2D promastigotes assessed as inhibition of oxygen consumption at 16 uM in presence of FCCP mitochondrial uncoupler. The format is functional, organism-based. The method in brief:
as §1

Experiment [10] relates to Leishmania donovani. Nature of the experiment: Antileishmanial activity against digitonized Leishmania donovani MHOM/SC/00/1S-2D promastigotes assessed as restoration of oxygen consumption at 16 uM in presence of alpha-glycerophosphate. Format: functional, organism-based. The method in brief: as §1
The test system of experiment [11] is Leishmania donovani. The experiment is described as follows: Induction of apoptosis in Leishmania donovani MHOM/SC/00/1S-2D promastigotes assessed as apoptotic cells at 15 uM propidium iodide fluorescence cytofluorometry. Format: functional. The method in brief: (§2)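 Promastigotes incubated overnight with the compound, then stained with 50 μg/mL propidium iodide. The sub-G1 peak was measured by flow cytometry. 15 μM miltefosine under identical conditions served as the positive control.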

The subject of experiment [12] is Leishmania donovani. The experiment is described as follows: Induction of apoptosis in Leishmania donovani MHOM/SC/00/1S-2D promastigotes assessed as apoptotic cells at 1 uM propidium iodide fluorescence cytofluorometry. The format is functional. An outline of the steps: as §2
The test system of experiment [13] is Leishmania donovani. Nature of the experiment: Induction of apoptosis in Leishmania donovani MHOM/SC/00/1S-2D promastigotes assessed as apoptotic cells at 2.5 uM propidium iodide fluorescence cytofluorometry. Format: functional. An outline of the steps:
as §2

For `CCC[P+](CCC)(CCC)Cc1ccc(C(=O)c2ccc(C[P+](CCC)(CCC)CCC)cc2)cc1`, the LC50 in the experiment with Leishmania pifanoi and in the experiment on Leishmania donovani [1] was over 50 µM throughout.
For the compound `Cc1ccc([P+](Cc2ccc(C(=O)c3ccc(C[P+](c4ccccc4)(c4ccccc4)c4ccc(C)cc4)cc3)cc2)(c2ccccc2)c2ccccc2)cc1.[Br-].[Br-]`, the LC50 (in general, the concentration lethal to half of the exposed cells or organisms) in the experiment with Leishmania pifanoi was 1.38 µM; in the experiment on Leishmania donovani [1] it was 1.2 µM. The Activity in the experiment with Leishmania donovani [2] stood at 53.25%.
As to `CCCC[P+](CCCC)(CCCC)Cc1ccc(C(=O)c2ccc(C[P+](CCCC)(CCCC)CCCC)cc2)cc1`, the LC50 in the experiment with Leishmania pifanoi and with Leishmania donovani [1] was over 50 µM in each case.
Regarding `CCCCCCCCCCCCCCCCOP(=O)([O-])OCC[N+](C)(C)C` [MILTEFOSINE], the values for the LC50 with Leishmania pifanoi and in the experiment with Leishmania donovani [1] were 26.3 µM and 12.5 µM, respectively. In addition, in the experiment on Leishmania donovani [2], the Activity amounted to 75%.
Regarding `C[P+](C)(C)Cc1ccc(C(=O)c2ccc(C[P+](C)(C)C)cc2)cc1`, the median lethal concentration (LC50) in the experiment with Leishmania pifanoi and with Leishmania donovani [1] was over 50 µM throughout.
In the case of `C[P+](Cc1ccc(C(=O)c2ccc(C[P+](C)(c3ccccc3)c3ccccc3)cc2)cc1)(c1ccccc1)c1ccccc1.[Br-].[Br-]`, the LC50 was 1.64 µM in the experiment on Leishmania pifanoi and 19.3 µM in the experiment on Leishmania donovani [1]. Moreover, the Activity with Leishmania donovani [2] was found to be 100%.
For the compound `CC[P+](CC)(Cc1ccc(C(=O)c2ccc(C[P+](CC)(CC)c3ccccc3)cc2)cc1)c1ccccc1`, the LC50 in the experiment with Leishmania pifanoi and in the experiment with Leishmania donovani [1] was over 50 µM each time.
With `O=C(c1ccc(C[P+](c2ccccc2)(c2ccccc2)c2ccccn2)cc1)c1ccc(C[P+](c2ccccc2)(c2ccccc2)c2ccccn2)cc1.[Br-].[Br-]`, the LC50 was 2.58 µM in the experiment with Leishmania pifanoi and 3.03 µM in the experiment with Leishmania donovani [1]. In addition, the Activity with Leishmania donovani [2] is listed as 100%.
Take `O=C(c1ccc(C[P+](c2ccccc2)(c2ccccc2)c2ccccc2)cc1)c1ccc(C[P+](c2ccccc2)(c2ccccc2)c2ccccc2)cc1.[Br-].[Br-]`: the LC50 amounted to 1.53 µM with Leishmania pifanoi and 2.73 µM in the experiment with Leishmania donovani [1]. The Activity with Leishmania donovani [2] is recorded as 67.25%.
Take `C[P+](C)(Cc1ccc(C(=O)c2ccc(C[P+](C)(C)c3ccccc3)cc2)cc1)c1ccccc1`: the LC50 with Leishmania pifanoi and in the experiment with Leishmania donovani [1] was over 50 µM throughout.
For the compound `CC[P+](Cc1ccc(C(=O)c2ccc(C[P+](CC)(c3ccccc3)c3ccccc3)cc2)cc1)(c1ccccc1)c1ccccc1.[Br-].[Br-]`, the median lethal concentration (LC50) stood at 14 µM in the experiment with Leishmania pifanoi and 6.9 µM with Leishmania donovani [1]. In addition, in the experiment with Leishmania donovani [2], the Activity is 100%.
With `O=C(c1ccc(C[P+](c2ccco2)(c2ccco2)c2ccco2)cc1)c1ccc(C[P+](c2ccco2)(c2ccco2)c2ccco2)cc1`, the LC50 in the experiment on Leishmania pifanoi is over 50 µM; in the experiment on Leishmania donovani [1], 18.1 µM.
As to `Cc1ccccc1[P+](Cc1ccc(C(=O)c2ccc(C[P+](c3ccccc3)(c3ccccc3)c3ccccc3C)cc2)cc1)(c1ccccc1)c1ccccc1.[Br-].[Br-]`, the LC50 in the experiment on Leishmania pifanoi stood at 1.51 µM; with Leishmania donovani [1], 1.9 µM. Further, the Activity with Leishmania donovani [2] was 55.75%.
The like results for `CCCCCCCC[P+](CCCCCCCC)(CCCCCCCC)Cc1ccc(C(=O)c2ccc(C[P+](CCCCCCCC)(CCCCCCCC)CCCCCCCC)cc2)cc1.[Br-].[Br-]` were, in that order, 1.37 µM, 5.66 µM and 10.8%.
Consider `O=C(c1ccc(C[P+](C2CCCCC2)(C2CCCCC2)C2CCCCC2)cc1)c1ccc(C[P+](C2CCCCC2)(C2CCCCC2)C2CCCCC2)cc1.[Br-].[Br-]`, for which the LC50 worked out at 1.67 µM in the experiment on Leishmania pifanoi and 3.3 µM with Leishmania donovani [1]. In addition, the Activity with Leishmania donovani [2] is reported as 42%.
Turning to `CC[P+](CC)(CC)Cc1ccc(C(=O)c2ccc(C[P+](CC)(CC)CC)cc2)cc1`, the LC50 in the experiment on Leishmania pifanoi and in the experiment with Leishmania donovani [1] was over 50 µM each time.
Regarding `CC(C)[P+](Cc1ccc(C(=O)c2ccc(C[P+](C(C)C)(C(C)C)C(C)C)cc2)cc1)(C(C)C)C(C)C`, the LC50 in the experiment with Leishmania pifanoi and in the experiment on Leishmania donovani [1] was over 50 µM in each case.
In the case of `CC(C)C[P+](Cc1ccc(C(=O)c2ccc(C[P+](CC(C)C)(CC(C)C)CC(C)C)cc2)cc1)(CC(C)C)CC(C)C`, the LC50 in the experiment with Leishmania pifanoi and with Leishmania donovani [1] was over 50 µM throughout.
Take `CCCCC[P+](CCCCC)(CCCCC)Cc1ccc(C(=O)c2ccc(C[P+](CCCCC)(CCCCC)CCCCC)cc2)cc1.[Br-].[Br-]`: the Activity is recorded as 50% in the experiment on Leishmania donovani [3]; 48% with Leishmania donovani [2]; 24.9% in the experiment on Leishmania donovani [11]; 22.1% in the experiment with Leishmania donovani [12]; 34.5% in the experiment with Leishmania donovani [13]. The values for the 50% lethal concentration (LC50) in the experiment on Leishmania pifanoi and in the experiment on Leishmania donovani [1] were 0.97 µM and 1.09 µM, respectively. In the experiment with Leishmania donovani [4], the result was inactive. The result with Leishmania donovani [5], in the experiment with Leishmania donovani [7], in the experiment with Leishmania donovani [8], in the experiment with Leishmania donovani [9] and in the experiment on Leishmania donovani [10] was Active. Also, in the experiment with Leishmania donovani [6], the “inhibition (INH)” value is listed as 80%.
As to `O=C(c1ccc(C[P+](c2ccccc2)(C2CCCCC2)C2CCCCC2)cc1)c1ccc(C[P+](c2ccccc2)(C2CCCCC2)C2CCCCC2)cc1.[Br-].[Br-]`, the LC50 was 1.45 µM with Leishmania pifanoi and 2.1 µM with Leishmania donovani [1]. For the same compound, the Activity with Leishmania donovani [2] was determined as 83.12%.

The record behind these values is ChEMBL document CHEMBL1157544, “New benzophenone-derived bisphosphonium salts as leishmanicidal leads targeting mitochondria through inhibition of respiratory complex II” (2010).
